Data as given in ChEMBL document CHEMBL1145814, “Antiretroviral activity of semisynthetic derivatives of glycopeptide antibiotics” (J Med Chem, 2003).
pEC50, pIC50: −log10 of the molar value. Values after ≈ are worked out from the molar mass of the structure shown.

Legend:
Mus musculus [1] = organism: Mus musculus; assay: Effective concentration of compound required to protect C3H/3T3 embryo murine fibroblasts against the MSV induced transformation; format: functional, organism-based; settings: Mus musculus, C3H/3T3
In short: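 Monolayer murine embryo fibroblast C3H/3T3 cultures were infected with Moloney murine sarcoma virus at 75 focus-forming units and cultured with test compound. Transformation was examined microscopically on day 6 postinfection. EC50 is the concentration protecting cells against MSV-induced transformation by 50%.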

Mus musculus [2] = organism: Mus musculus; assay: Minimal inhibitory concentration required to cause a microscopic detectable alteration of C3H/3T3 embryo murine fibroblast cell morphology; format: functional
In short: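 Uninfected C3H/3T3 murine embryo fibroblast cultures were exposed to test compound and checked microscopically for changes in cell morphology. The MIC is the concentration causing a microscopically detectable alteration of morphology.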

[3] = system: Human immunodeficiency virus 1; assay: Effective concentration of compound required to protect human T-lymphocytic cells against the cytopathogenicity of HIV-1; format: functional, organism-based; settings: Human immunodeficiency virus 1
[4] = system: Human immunodeficiency virus 2; assay: Concentration required to protect human T-lymphocytic cells against the cytopathogenicity of HIV-2; format: functional, organism-based; settings: Human immunodeficiency virus 2
CCRF-CEM = assay: Inhibitory concentration against proliferation of human T-lymphocytic (CEM) cells; format: functional, cell-based; settings: Homo sapiens, CCRF-CEM
In short: (§1)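 (5–7.5) × 10^4 cells per well were incubated with test compound at 37 °C in a humidified CO2 atmosphere. L1210 murine leukemia cells grew for 48 h, and CEM and Molt4/clone 8 human lymphocytes grew for 72 h. Cells were then counted with a Coulter counter. IC50 is the concentration inhibiting proliferation by 50%.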

MOLT-4 = assay: Inhibitory concentration of compound against proliferation of human T-lymphocytic cells MOLT-4/C8 was determined; format: functional, cell-based; in short: as §1
L1210 = assay: Inhibitory concentration of compound against proliferation of murine lukemia cells L1210 was determined; format: functional, cell-based; settings: Mus musculus; in short: as §1

Compound	pEC50 [3]	pEC50 [4]	pIC50 (CCRF-CEM)	pIC50 (MOLT-4)	pIC50 (L1210)	pEC50 (Mus musculus [1])	MIC (Mus musculus [2]) [µM]
COC(=O)[C@H]1NC(=O)C2NC(=O)C(NC(=O)[C@@H]3NC(=O)[C@H]4NC(=O)[C@H](NC(=O)[C@H](N)c5ccc(O)c(c5)Oc5cc4cc(O)c5C)[C@H](O)c4ccc(cc4)Oc4cc3cc(c4O)Oc3ccc(cc3)[C@H]2O[C@@H]2C[C@@H](N)[C@@H](O)[C@@H](C)O2)c2ccc(O)c(c2)-c2c(O)cc(O)cc21	< 4.30	< 3.60	< 4.00	–	–	4.28	> 100
COC(=O)[C@@H]1NC(=O)C2NC(=O)C(NC(=O)C(N)c3cc(Oc4ccc(CC(NC(=O)OCc5ccccc5)C(=O)O)cc4Cl)c(O)c(c3)Oc3ccc(cc3Cl)C2O)c2ccc(O)c(c2)-c2c(O)cc(O)cc21 (stereo not given in full)	4.60	4.07	< 3.30	< 3.30	< 3.30	–	–
COC(=O)[C@@H]1NC(=O)C2NC(=O)C(NC(=O)C3NC(=O)C4NC(=O)C(NC(=O)C(N)c5ccc(O)c(c5)Oc5cc4cc(O)c5C)C(O)c4ccc(cc4)Oc4cc3cc(c4O)Oc3ccc(cc3)C2O)c2ccc(O)c(c2)-c2c(O)cc(O)cc21 (stereo not given in full)	4.60	< 4.30	< 4.00	–	–	4.72	> 100
NC1C(=O)NC2Cc3ccc(c(Cl)c3)Oc3cc4cc(c3O)Oc3ccc(cc3Cl)C(O)C(C(=O)O)NC(=O)C(c3ccc(O)c(-c5c(O)cc(O)cc5[C@@H](N)C(=O)O)c3)NC(=O)C4NC(=O)C(NC2=O)c2cc(O)cc(c2)Oc2cc1ccc2O (stereo not given in full)	4.66	4.49	< 3.60	–	–	4.85	> 100
CCCCc1ccc(CNCc2c(O)cc3c(c2O)-c2cc(ccc2O)C2NC(=O)C4NC(=O)C5NC(=O)C(Cc6ccc(c(Cl)c6)Oc6cc4cc(c6O)Oc4ccc(cc4Cl)C(O)C(NC2=O)C(=O)N[C@H]3C(=O)O)NC(=O)C(NC(=O)OC(C)(C)C)c2ccc(O)c(c2)Oc2cc(O)cc5c2)cc1 (stereo not given in full)	4.70	5.08	4.22	–	–	5.12	> 100
CCCCCCCCCCNC(=O)[C@H]1NC(=O)[C@H]2NC(=O)[C@H](NC(=O)[C@@H]3NC(=O)[C@H](CC(N)=O)NC(=O)[C@H](NC(=O)[C@@H](CC(C)C)NC)[C@H](O)c4ccc(c(Cl)c4)Oc4cc3cc(c4O[C@@H]3O[C@H](CO)[C@@H](O)[C@H](O)[C@H]3O[C@H]3C[C@](C)(N)[C@@H](O)[C@H](C)O3)Oc3ccc(cc3)[C@H]2O[C@H]2C[C@](C)(N)[C@@H](O)[C@H](C)O2)c2ccc(O)c(c2)-c2c(O)cc(O)cc21	< 5.00	< 5.00	5.03	4.68	4.54	–	–
O=C(NC1C(=O)NC2Cc3ccc(c(Cl)c3)Oc3cc4cc(c3O)Oc3ccc(cc3Cl)C(O)C3NC(=O)C(NC(=O)C4NC(=O)C(NC2=O)c2cc(O)cc(c2)Oc2cc1ccc2O)c1ccc(O)c(c1)-c1c(O)cc(O)cc1[C@H](C(=O)O)NC3=O)OCC1c2ccccc2-c2ccccc21 (stereo not given in full)	4.77	4.82	3.94	–	–	5.00	100 (≈ 142 µg/mL)
NC1C(=O)NC2Cc3ccc(c(Cl)c3)Oc3cc4cc(c3O)Oc3ccc(cc3Cl)C(O)C3NC(=O)C(NC(=O)C4NC(=O)C(NC2=O)c2cc(O)cc(c2)Oc2cc1ccc2O)c1ccc(O)c(c1)-c1c(cc(O)c(CNC2C4CC5CC(C4)CC2C5)c1O)[C@H](C(=O)O)NC3=O (stereo not given in full)	4.60	4.43	< 3.60	–	–	5.25	100 (≈ 136 µg/mL)
CNC(=O)[C@@H]1NC(=O)C2NC(=O)C(NC(=O)C3NC(=O)C4NC(=O)C(Cc5ccc(c(Cl)c5)Oc5cc3cc(c5O)Oc3ccc(cc3Cl)C2O)NC(=O)C(NC(=O)OC23CC5CC(CC(C5)C2)C3)c2ccc(O)c(c2)Oc2cc(O)cc4c2)c2ccc(O)c(c2)-c2c(O)cc(O)cc21 (stereo not given in full)	4.77	5.11	4.06	–	–	5.06	100 (≈ 139 µg/mL)
COC(=O)[C@@H]1NC(=O)C2NC(=O)C(NC(=O)C(NC(=O)OC(C)(C)C)c3cc(Oc4ccc(CC(NC(=O)OCc5ccccc5)C(=O)O)cc4Cl)c(O)c(c3)Oc3ccc(cc3Cl)C2O)c2ccc(O)c(c2)-c2c(O)cc(O)cc21 (stereo not given in full)	4.77	4.77	< 3.60	–	–	4.06	> 100

The next lines start with results.

pEC50 [3]	pEC50 [4]	pIC50 (CCRF-CEM)	pIC50 (MOLT-4)	pIC50 (L1210)	Compound	pEC50 (Mus musculus [1])	MIC (Mus musculus [2]) [µM]
5.35	5.35	< 4.00	–	–	CC(C)CC(C(=O)NC1C(=O)NC(CC(N)=O)C(=O)NC2C(=O)NC3C(=O)NC(C(=O)N[C@@H](C(=O)O)c4cc(O)c(CN5CCN(Cc6ccc(-c7ccccc7)cc6)CC5)c(O)c4-c4cc3ccc4O)C(O)c3ccc(cc3)Oc3cc2cc(c3O)Oc2ccc(cc2Cl)C1O)N(C)C(=O)OC(C)(C)C (stereo not given in full)	5.08	> 100
4.89	4.77	3.64	–	–	CNC(=O)[C@@H]1NC(=O)C2NC(=O)C(NC(=O)C3NC(=O)C4NC(=O)C(Cc5ccc(c(Cl)c5)Oc5cc3cc(c5O)Oc3ccc(cc3Cl)C2O)NC(=O)C(NC(=O)OC(C)(C)C)c2ccc(O)c(c2)Oc2cc(O)cc4c2)c2ccc(O)c(c2)-c2c(O)cc(O)cc21 (stereo not given in full)	4.96	> 100
4.89	4.70	< 3.60	–	–	CC(C)(C)OC(=O)NC1C(=O)NC2Cc3ccc(c(Cl)c3)Oc3cc4cc(c3O)Oc3ccc(cc3Cl)C(O)C3NC(=O)C(NC(=O)C4NC(=O)C(NC2=O)c2cc(O)cc(c2)Oc2cc1ccc2O)c1ccc(O)c(c1)-c1c(O)cc(O)cc1[C@H](C(=O)O)NC3=O (stereo not given in full)	4.92	> 100
4.82	4.43	< 3.60	–	–	NC1Cc2ccc(c(Cl)c2)Oc2cc3cc(c2O)Oc2ccc(cc2Cl)C(O)C2NC(=O)C(NC(=O)C3NC(=O)C(c3cc(O)cc(Oc4cc(C5NC(=S)N(c6ccccc6)C5=O)ccc4O)c3)NC1=O)c1ccc(O)c(c1)-c1c(O)cc(O)cc1[C@H](C(=O)O)NC2=O (stereo not given in full)	4.57	> 100
5.85	5.21	< 4.00	< 4.00	4.32	CCCCCCCCCCNCc1c(O)cc2c(c1O)-c1cc(ccc1O)C1NC(=O)C3NC(=O)C4NC(=O)C(Cc5ccc(c(Cl)c5)Oc5cc3cc(c5O)Oc3ccc(cc3Cl)C(O)C(NC1=O)C(=O)N[C@H]2C(=O)NCCCN(C)C)NC(=O)C(N)c1ccc(O)c(c1)Oc1cc(O)cc4c1 (stereo not given in full)	–	–
5.46	4.66	4.09	–	–	CCCCc1ccc(CNC2C(Oc3c4cc5cc3Oc3ccc(cc3Cl)C(O)C3NC(=O)C(NC(=O)C5NC(=O)C5NC(=O)C(Cc6ccc(cc6)O4)NC(=O)C(NC)c4ccc(O)c(c4)Oc4cc(O)c(Cl)c5c4)c4ccc(O)c(c4)-c4c(cc(O)c(CN5CCN(Cc6ccc(-c7ccccc7)cc6)CC5)c4O)[C@H](C(=O)O)NC3=O)OC(C(=O)O)C(O)C2O)cc1 (stereo not given in full)	5.16	> 20
5.35	5.11	4.66	–	–	CCCCCCCCCCCCCCCCCCNCc1c(O)cc2c(c1O)-c1cc(ccc1O)C1NC(=O)C3NC(=O)C4NC(=O)C(Cc5ccc(c(Cl)c5)Oc5cc3cc(c5O)Oc3ccc(cc3Cl)C(O)C(NC1=O)C(=O)N[C@H]2C(=O)O)NC(=O)C(N)c1ccc(O)c(c1)Oc1cc(O)cc4c1 (stereo not given in full)	5.77	100 (≈ 148 µg/mL)
